Data published in ChEMBL document CHEMBL3621116, “Benzimidazole Derivatives as Potent JAK1-Selective Inhibitors” (J Med Chem, 2015).

How the values were obtained:
Homo sapiens [1] = organism: Homo sapiens; assay: Selectivity ratio of IC50 for JAK2 (unknown origin) using 35 uM of ATP and Tyr6 peptide to IC50 for JAK1 (unknown origin) using 87 uM of ATP and Tyr6 peptide
Outline: (§1)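 JAK1 selectivity taken as IC50 against JAK2 or JAK3 divided by IC50 against JAK1. […] IC50s are means ± SD of three independent experiments.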

[2] = target: Non-receptor tyrosine-protein kinase TYK2 (Homo sapiens, UniProt P29597); assay: Inhibition of Tyk2 (unknown origin) using 25 uM of ATP and Tyr3 peptide by Z'-LYTE kinase assay
[3] = target: T1, Tyrosine-protein kinase JAK3 (Homo sapiens, UniProt P52333); assay: Inhibition of JAK3 (unknown origin) using 16 uM of ATP and Tyr6 peptide by Z'-LYTE kinase assay
T1 sequence (P52333 whole entry): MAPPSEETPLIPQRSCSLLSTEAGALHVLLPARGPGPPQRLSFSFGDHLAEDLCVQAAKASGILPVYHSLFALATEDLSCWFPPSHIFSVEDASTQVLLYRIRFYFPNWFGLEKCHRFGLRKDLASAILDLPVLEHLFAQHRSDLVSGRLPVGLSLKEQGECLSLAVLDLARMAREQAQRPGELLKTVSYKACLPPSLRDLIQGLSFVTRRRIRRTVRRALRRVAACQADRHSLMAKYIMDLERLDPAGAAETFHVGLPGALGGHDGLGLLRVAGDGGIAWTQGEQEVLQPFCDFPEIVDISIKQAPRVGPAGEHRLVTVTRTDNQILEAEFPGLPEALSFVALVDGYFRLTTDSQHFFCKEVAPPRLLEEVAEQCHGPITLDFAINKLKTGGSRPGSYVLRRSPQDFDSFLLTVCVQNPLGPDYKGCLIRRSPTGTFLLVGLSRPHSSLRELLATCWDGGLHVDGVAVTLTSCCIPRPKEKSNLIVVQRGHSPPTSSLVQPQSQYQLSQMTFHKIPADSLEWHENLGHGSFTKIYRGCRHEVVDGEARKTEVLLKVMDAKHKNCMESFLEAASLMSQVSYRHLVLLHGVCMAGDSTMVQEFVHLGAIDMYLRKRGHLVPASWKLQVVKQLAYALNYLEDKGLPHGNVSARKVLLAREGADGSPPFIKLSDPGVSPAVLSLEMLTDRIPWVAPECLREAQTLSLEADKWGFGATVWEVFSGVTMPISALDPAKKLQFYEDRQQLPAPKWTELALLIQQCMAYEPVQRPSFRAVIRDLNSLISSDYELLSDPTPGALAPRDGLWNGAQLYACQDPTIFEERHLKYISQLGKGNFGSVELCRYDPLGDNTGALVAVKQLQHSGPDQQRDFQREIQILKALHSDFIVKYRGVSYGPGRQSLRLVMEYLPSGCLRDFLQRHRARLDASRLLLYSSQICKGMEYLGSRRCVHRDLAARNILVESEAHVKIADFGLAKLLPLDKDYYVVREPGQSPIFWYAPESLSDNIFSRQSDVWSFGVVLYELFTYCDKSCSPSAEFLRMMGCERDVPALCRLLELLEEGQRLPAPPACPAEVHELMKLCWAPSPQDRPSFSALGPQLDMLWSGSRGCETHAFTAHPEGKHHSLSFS

Homo sapiens [4] = organism: Homo sapiens; assay: Selectivity ratio of IC50 for JAK3 (unknown origin) using 16 uM of ATP and Tyr6 peptide to IC50 for JAK1 (unknown origin) using 87 uM of ATP and Tyr6 peptide; outline: as §1
[5] = target: T2, Tyrosine-protein kinase JAK2 (Homo sapiens, UniProt O60674); assay: Inhibition of JAK2 (unknown origin) using 35 uM of ATP and Tyr6 peptide by Z'-LYTE kinase assay
[6] = target: Tyrosine-protein kinase JAK1 (Homo sapiens, UniProt P23458); assay: Inhibition of JAK1 (unknown origin) using 87 uM of ATP and Tyr6 peptide by Z'-LYTE kinase assay
[7] = target: T2, Tyrosine-protein kinase JAK2; assay: Inhibition of JAK2 (unknown origin)

T2 sequence (O60674 whole entry): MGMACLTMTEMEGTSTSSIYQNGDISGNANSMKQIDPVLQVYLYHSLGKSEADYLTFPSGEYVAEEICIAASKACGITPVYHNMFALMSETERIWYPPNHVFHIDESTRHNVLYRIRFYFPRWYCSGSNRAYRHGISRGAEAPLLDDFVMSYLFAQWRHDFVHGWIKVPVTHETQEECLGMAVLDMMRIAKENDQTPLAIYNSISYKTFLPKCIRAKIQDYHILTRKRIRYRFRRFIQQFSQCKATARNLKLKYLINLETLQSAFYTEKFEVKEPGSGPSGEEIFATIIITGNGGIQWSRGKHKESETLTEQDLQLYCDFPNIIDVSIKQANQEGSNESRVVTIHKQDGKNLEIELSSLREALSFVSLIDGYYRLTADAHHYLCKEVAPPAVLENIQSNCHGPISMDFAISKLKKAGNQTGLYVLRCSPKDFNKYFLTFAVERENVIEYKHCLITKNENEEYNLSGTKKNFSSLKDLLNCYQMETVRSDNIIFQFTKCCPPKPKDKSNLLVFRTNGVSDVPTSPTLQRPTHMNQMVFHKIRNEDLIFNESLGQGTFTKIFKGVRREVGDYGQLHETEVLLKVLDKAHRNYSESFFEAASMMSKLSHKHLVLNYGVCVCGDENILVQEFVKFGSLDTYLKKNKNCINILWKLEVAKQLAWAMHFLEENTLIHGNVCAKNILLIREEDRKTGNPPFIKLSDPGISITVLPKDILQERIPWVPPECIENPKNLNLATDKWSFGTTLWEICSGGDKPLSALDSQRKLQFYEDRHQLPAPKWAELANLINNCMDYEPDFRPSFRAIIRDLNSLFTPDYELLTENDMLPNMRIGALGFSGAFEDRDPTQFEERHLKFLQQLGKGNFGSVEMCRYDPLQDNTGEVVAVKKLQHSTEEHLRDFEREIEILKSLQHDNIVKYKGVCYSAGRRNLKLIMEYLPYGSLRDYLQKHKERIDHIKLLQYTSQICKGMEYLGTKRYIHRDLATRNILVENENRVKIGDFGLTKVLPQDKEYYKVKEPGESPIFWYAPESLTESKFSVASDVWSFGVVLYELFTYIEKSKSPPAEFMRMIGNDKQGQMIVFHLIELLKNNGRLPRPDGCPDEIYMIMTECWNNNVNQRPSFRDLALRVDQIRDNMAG
Tyrosine-protein kinase JAK1, sequence (P23458 whole entry): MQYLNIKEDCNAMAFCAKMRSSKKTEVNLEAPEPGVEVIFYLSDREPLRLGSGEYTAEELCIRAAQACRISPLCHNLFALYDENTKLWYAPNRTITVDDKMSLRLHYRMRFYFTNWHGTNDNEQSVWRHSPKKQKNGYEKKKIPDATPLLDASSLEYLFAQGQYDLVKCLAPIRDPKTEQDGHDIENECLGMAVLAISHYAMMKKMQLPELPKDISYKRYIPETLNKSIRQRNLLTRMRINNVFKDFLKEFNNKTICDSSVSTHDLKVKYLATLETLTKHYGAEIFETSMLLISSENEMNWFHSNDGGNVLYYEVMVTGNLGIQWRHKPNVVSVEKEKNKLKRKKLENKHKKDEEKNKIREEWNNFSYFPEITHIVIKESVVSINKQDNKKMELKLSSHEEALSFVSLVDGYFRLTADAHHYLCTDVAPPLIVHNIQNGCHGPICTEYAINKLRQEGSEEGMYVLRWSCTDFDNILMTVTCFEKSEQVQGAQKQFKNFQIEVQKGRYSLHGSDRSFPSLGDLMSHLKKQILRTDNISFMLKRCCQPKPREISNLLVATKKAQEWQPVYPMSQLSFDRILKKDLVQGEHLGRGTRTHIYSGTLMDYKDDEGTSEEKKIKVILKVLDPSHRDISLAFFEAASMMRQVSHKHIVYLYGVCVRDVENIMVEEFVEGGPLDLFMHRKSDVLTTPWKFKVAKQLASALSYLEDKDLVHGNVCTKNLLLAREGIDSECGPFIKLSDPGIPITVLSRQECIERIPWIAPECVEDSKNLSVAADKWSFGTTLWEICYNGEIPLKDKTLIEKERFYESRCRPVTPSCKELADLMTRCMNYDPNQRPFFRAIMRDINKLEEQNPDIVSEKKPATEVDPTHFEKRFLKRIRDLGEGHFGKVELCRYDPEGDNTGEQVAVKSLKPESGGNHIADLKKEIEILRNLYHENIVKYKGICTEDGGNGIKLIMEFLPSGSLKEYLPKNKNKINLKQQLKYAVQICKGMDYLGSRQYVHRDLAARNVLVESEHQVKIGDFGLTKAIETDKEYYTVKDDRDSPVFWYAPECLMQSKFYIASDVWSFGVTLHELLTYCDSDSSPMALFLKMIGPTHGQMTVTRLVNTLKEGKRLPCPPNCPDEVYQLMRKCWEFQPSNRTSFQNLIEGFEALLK
Non-receptor tyrosine-protein kinase TYK2, sequence (P29597 whole entry): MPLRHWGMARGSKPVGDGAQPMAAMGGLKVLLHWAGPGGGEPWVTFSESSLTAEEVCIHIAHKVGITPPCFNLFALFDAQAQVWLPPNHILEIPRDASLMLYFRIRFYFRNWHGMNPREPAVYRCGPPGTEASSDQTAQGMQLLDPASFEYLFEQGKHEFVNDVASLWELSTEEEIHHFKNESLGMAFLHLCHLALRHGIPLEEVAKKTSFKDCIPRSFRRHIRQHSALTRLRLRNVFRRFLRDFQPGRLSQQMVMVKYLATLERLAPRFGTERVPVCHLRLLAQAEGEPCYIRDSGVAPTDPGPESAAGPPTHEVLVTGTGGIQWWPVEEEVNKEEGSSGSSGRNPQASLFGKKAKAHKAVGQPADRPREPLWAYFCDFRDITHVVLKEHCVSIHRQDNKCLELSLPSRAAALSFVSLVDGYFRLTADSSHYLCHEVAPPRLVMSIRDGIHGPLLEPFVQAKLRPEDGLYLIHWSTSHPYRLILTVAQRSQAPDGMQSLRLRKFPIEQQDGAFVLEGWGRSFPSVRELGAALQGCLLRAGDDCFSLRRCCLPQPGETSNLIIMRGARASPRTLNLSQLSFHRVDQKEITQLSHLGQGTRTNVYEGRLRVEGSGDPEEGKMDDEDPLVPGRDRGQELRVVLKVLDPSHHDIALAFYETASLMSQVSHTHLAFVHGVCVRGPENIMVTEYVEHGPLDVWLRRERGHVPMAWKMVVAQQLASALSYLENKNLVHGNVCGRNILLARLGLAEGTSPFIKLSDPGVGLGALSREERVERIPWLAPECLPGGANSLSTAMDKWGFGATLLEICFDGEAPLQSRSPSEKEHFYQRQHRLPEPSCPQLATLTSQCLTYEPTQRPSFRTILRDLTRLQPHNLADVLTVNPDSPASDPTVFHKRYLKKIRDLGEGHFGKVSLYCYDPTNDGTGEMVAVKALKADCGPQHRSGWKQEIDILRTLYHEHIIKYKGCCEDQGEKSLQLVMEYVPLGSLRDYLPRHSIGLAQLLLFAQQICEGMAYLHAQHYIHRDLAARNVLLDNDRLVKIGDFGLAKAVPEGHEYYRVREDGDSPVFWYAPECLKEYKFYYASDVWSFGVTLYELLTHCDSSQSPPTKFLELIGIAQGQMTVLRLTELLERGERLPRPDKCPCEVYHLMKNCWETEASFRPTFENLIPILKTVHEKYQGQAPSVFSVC

SMILES	Ratio IC50 (Homo sapiens [1])	IC50 [2] [nM]	IC50 [3] [nM]	Ratio IC50 (Homo sapiens [4])	IC50 [5] [nM]	IC50 [6] [nM]	IC50 [7] [nM]
N#Cc1ccc(-c2nc3cc(C(N)=O)ccc3n2CCN)cc1	0.9	2500	1900	0.7	2600	2900	
CC[C@@](C)(Nc1ccnc(-c2c[nH]c3ncccc23)n1)C(=O)NCC(F)(F)F [DECERNOTINIB]							13
NCCn1c(-c2ccc(C(F)(F)F)cc2)nc2cc(C(N)=O)ccc21	0.5	3200	2100	0.2	4800	9300	
NCCCn1c(CCN)nc2cc(C(N)=O)ccc21	0.4	6400	1500	0.2	2200	6100	
NCCn1c(-c2ccccc2)nc2cc(C(N)=O)ccc21	0.2	4200	14100	1	2800	11600	
NCCCc1nc2cc(C(N)=O)ccc2n1CCN	0.7	2500	1100	0.5	1600	2200	
NCCn1c(-c2ccc(O)cc2O)nc2cc(C(N)=O)ccc21	0.8	3700	2900	0.9	2500	3100	
NCCCn1c(-c2ccccc2)nc2cc(C(N)=O)ccc21	2	2700	1800	0.2	20500	11300	
CC(C)c1ccc(-c2nc3cc(C(N)=O)ccc3n2CCN)cc1	2	2700	1900	0.6	5900	3100	
